Most compounds without a hit are left out; they make up all but 1.8% or so of the library.
APJ agonist: agonists of human APJ apelin receptor. 330,000 tested, 0.11% active. P35414. CHO-K1 APJ PathHunter beta-arrestin, luminescence; 0% DMSO wells, 100% apelin. AID 2520. activation, % at 20 µM;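 active means activation more than six SD over the plate average, tested at 20 µM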
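Test system: CHO-K1 APJ beta-arrestin complementation cell line. Amount: cell density 1000 per well. Controls: DMSO negative, 10 nM Apelin-13 positive. Signal: luminescent beta-gal fragment complementation, chemiluminescent substrate. Read-out basis: agonist-driven arrestin binding to APJ. Timing: compound stimulation 90 min at 25 °C, detection 60 min.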
EBI2 block: blocks human EBI2 receptor beta-arrestin signaling; inhibition, % at 5 µM; 360,000 tested, 0.81% active; P32249; AID 651636; EBI2 beta-arrestin recruitment, luminescence, 7a,25-OHC stimulated; in the data active means inhibition above about 38%;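 further: enzyme fragment complementation signal reports receptor beta-arrestin coupling in cells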
CCR6 antag: antagonists of human CCR6 receptor; inhibition, % at 20 µM; P51684; CHO-K1 CCR6 PathHunter beta-arrestin, luminescence, CCL20-stimulated; 340,000 tested, 0.49% active;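 active means compounds whose inhibition of the agonist-driven luminescence signal at 20 µM reaches about 50%, limit read from the data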;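 further: cells stimulated with CCL20 at 14 nM final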
APJ antagonist: blocks the human apelin receptor APJ | CHO-K1 APJ beta-arrestin complementation, luminescence | inhibition, % at 20 µM | P35414 | 330,000 tested, 0.32% active | AID 2521;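 active means inhibition above about 40% at 20 µM, limit read from the data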;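 further: cells challenged with 10 nM apelin-13 agonist together with compound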
Beta2AR agonist: agonists of human beta-2 adrenergic receptor inducing internalization; P07550; Am2.2-beta2AR cells, FAP receptor internalization, flow cytometry; 340,000 tested, 0.43% active; response, % (no concentration beside the values);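 active means response above a set limit, near 3 SD of response in nonfluorescent compounds, cut at about 42% in these data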
Target sequence (P07550 whole entry, looked up): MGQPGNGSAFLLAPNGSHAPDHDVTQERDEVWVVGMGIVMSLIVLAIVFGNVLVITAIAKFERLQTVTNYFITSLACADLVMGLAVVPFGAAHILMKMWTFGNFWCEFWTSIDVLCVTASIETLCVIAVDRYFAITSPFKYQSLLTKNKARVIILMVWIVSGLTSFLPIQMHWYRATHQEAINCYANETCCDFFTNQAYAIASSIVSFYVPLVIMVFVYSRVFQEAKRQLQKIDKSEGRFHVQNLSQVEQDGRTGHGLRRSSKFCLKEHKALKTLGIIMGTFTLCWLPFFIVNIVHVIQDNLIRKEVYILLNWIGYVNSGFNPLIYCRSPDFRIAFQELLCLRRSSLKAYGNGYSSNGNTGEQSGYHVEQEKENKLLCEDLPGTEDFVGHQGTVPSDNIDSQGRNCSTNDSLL
CXCR6 inh: blocks human CXCR6 beta-arrestin recruitment; inhibition, % at 20 µM; AID 602244; CHO-K1 PathHunter CXCR6 beta-arrestin, luminescence; 360,000 tested, 0.36% active; O00574; in the data active means inhibition above about 34%, passing the limit was not always enough;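 further: antagonist mode with CXCL16 agonist at 10 nM final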
Numbers stand for hits.

Screening CCOC(=O)c1ccc(-c2ccc(-c3cc(=O)oc4cc(OC)c(OC)c(OC)c34)cc2)cc1 returned EBI2 block inactive, CCR6 antag inactive, Beta2AR agonist inactive and CXCR6 inh inactive.
Screening CCOc1ccc(N2C(=O)CC(Sc3nnnn3-c3ccccc3)C2=O)cc1 (configuration not stated) returned EBI2 block inactive, Beta2AR agonist inactive and CXCR6 inh 52.
For COc1ccc(NC(=O)c2ccc(NC(=O)CN3CCC(C(N)=O)CC3)cc2)cc1 the results were APJ agonist inactive, EBI2 block inactive, CCR6 antag inactive, APJ antagonist inactive, Beta2AR agonist inactive and CXCR6 inh inactive.
`O=[N+]([O-])c1ccc(N/N=C/c2ccc(O)c(O)c2O)c(S(=O)(=O)N2CCOCC2)c1` gave APJ agonist inactive, EBI2 block inactive, CCR6 antag 51.0, APJ antagonist inactive, Beta2AR agonist inactive and CXCR6 inh inactive.
`Cc1ccc(NC(=O)CN(Cc2ccco2)Cc2ccccc2O)cc1C` gave APJ agonist inactive, EBI2 block inactive, CCR6 antag inactive, APJ antagonist inactive, Beta2AR agonist inactive and CXCR6 inh inactive.
`O=C1C(O)=C(O)C(=O)c2ccccc21` gave APJ agonist inactive, EBI2 block inactive, CCR6 antag inactive, APJ antagonist inactive, Beta2AR agonist 97.5 and CXCR6 inh inactive.
`CC(C)(C)C1CC=C2C(C#N)=C(N)C(C#N)(C#N)C(c3cccs3)C2C1` (configuration not stated) gave APJ agonist inactive and APJ antagonist inactive.
For Nc1ccc2c(c1)C(=O)c1ccccc1-2 the results were APJ agonist inactive, EBI2 block inactive, CCR6 antag inactive, APJ antagonist inactive, Beta2AR agonist inactive and CXCR6 inh inactive.
`CCC(CC)c1nnc(NC(=O)c2cc([N+](=O)[O-])ccc2N2CCCCC2)s1` gave APJ agonist inactive, EBI2 block inactive, CCR6 antag 71, APJ antagonist inactive, Beta2AR agonist inactive and CXCR6 inh inactive.
Screening Cc1cc(C(=O)c2ccc(C(C)(C)C)cc2)c(NC(=O)CCl)s1 returned APJ agonist inactive, EBI2 block inactive, CCR6 antag inactive, APJ antagonist inactive, Beta2AR agonist 96.0 and CXCR6 inh inactive.
CC(=O)Nc1cc(-c2ccc(N(C)C)cc2)cn2c(-c3ccc(F)c(Cl)c3)cnc12 was read as EBI2 block inactive and CXCR6 inh inactive.
CCOc1ccc(NC(=O)CN2CCN(CC(=O)Nc3ccc(Cl)c(C(F)(F)F)c3)CC2)cc1 was read as APJ agonist inactive, EBI2 block 43, CCR6 antag inactive, APJ antagonist inactive, Beta2AR agonist inactive and CXCR6 inh inactive.
COc1ccc(-c2nc(CS(=O)CC(=O)NCCN3CCCCC3C)c(C)o2)cc1OC (configuration not stated) was read as APJ agonist inactive, EBI2 block inactive, CCR6 antag inactive, APJ antagonist inactive, Beta2AR agonist inactive and CXCR6 inh inactive.
`CCOC(=O)c1cnc(-n2nc(C)cc2C)nc1NC(C)c1ccccc1` (configuration not stated) gave APJ agonist inactive, EBI2 block 51, CCR6 antag inactive, APJ antagonist inactive, Beta2AR agonist inactive and CXCR6 inh inactive.
COc1cc(/C=C2\CC/C(=C\c3cc(OC)c(OC)c(OC)c3)C2=O)cc(OC)c1OC was read as APJ agonist inactive, EBI2 block inactive, CCR6 antag inactive, APJ antagonist inactive, Beta2AR agonist inactive and CXCR6 inh inactive.
N#CC(C#N)=NNc1ccc([N+](=O)[O-])cc1 was read as APJ agonist inactive, EBI2 block inactive, CCR6 antag 56.9, APJ antagonist inactive, Beta2AR agonist inactive and CXCR6 inh 42.8.
COc1ccc(C(=O)/C=C/C(=O)N(CC(=O)NCCC(C)C)Cc2cccs2)c(O)c1 was read as EBI2 block inactive, CCR6 antag 84.6, Beta2AR agonist 119.7 and CXCR6 inh inactive.
For COc1ccc(NC(=O)C2CCN(C(=O)Nc3ccc(C)cc3)CC2)cc1OC the results were APJ agonist inactive, EBI2 block inactive, CCR6 antag inactive, APJ antagonist inactive, Beta2AR agonist inactive and CXCR6 inh inactive.
N#CC(=C1CCCC1)c1nc(-c2ccccc2O)cs1 was read as APJ agonist inactive, EBI2 block 65, CCR6 antag inactive, APJ antagonist inactive, Beta2AR agonist inactive and CXCR6 inh inactive.
C=CCN(c1ccc(F)cc1)S(=O)(=O)c1cc(C(=O)NC2CC2)ccc1Cl was read as EBI2 block inactive and CXCR6 inh inactive.
Screening O=[N+]([O-])c1ccc(N/N=C/c2cccc(O)c2O)c(S(=O)(=O)N2CCOCC2)c1 returned APJ agonist inactive, EBI2 block 41.1, CCR6 antag 72.1, APJ antagonist 58.5, Beta2AR agonist inactive and CXCR6 inh 55.4.
Cc1cccc[n+]1CC(=O)/C=C1\N(C)c2ccccc2C1(C)C was read as APJ agonist inactive, EBI2 block inactive, CCR6 antag inactive, APJ antagonist inactive, Beta2AR agonist inactive and CXCR6 inh inactive.
Screening CCN(CC)c1ccc(C(=C2C=CC(=[N+](CC)CC)C=C2)c2ccc(N(CC)CC)cc2)cc1 returned EBI2 block inactive, CCR6 antag 113.8, Beta2AR agonist 82.1 and CXCR6 inh 108.5.
Screening O=C1C=CN(C2OC(CO)C(O)C2O)C(=O)C1 (configuration not stated) returned EBI2 block inactive and CXCR6 inh inactive.
For CCS(=O)(=O)c1ncc(Cl)c(C(=O)Nc2ccccc2OC)n1 the results were APJ agonist inactive, EBI2 block 79, CCR6 antag inactive, APJ antagonist inactive, Beta2AR agonist inactive and CXCR6 inh inactive.
For CC(C)C[C@H]1C(=O)N2CCC[C@H]2[C@]2(O)O[C@](NC(=O)[C@@H]3C=C4c5cccc6[nH]c(Br)c(c56)CC4N(C)C3)(C(C)C)C(=O)N12 (some centres not stated) the results were APJ agonist inactive, EBI2 block 89, CCR6 antag inactive, APJ antagonist inactive, Beta2AR agonist inactive and CXCR6 inh inactive.
`CN(C)c1ccc(/C=C/C=C2/SC(=S)N(c3ccccc3)C2=O)cc1` gave APJ agonist inactive, EBI2 block inactive, CCR6 antag inactive, APJ antagonist inactive, Beta2AR agonist inactive and CXCR6 inh 52.
Screening O=C(NCc1cccnc1)c1cc(C2CCCCN2S(=O)(=O)c2cccc3cccnc23)on1 (configuration not stated) returned EBI2 block inactive and CXCR6 inh inactive.
